Test results published in ChEMBL document CHEMBL1926550, “Synthesis and antibacterial activity of naphthyridone derivatives containing mono/difluoro-methyloxime pyrrolidine scaffolds” (2012).
Values after ≈ are worked out from the molar mass of the structure shown.

How the values were obtained:
Format in all cases: functional
[1] = system: Escherichia coli; assay: Antibacterial activity against Escherichia coli 10-1 after 18 hrs by two fold serial dilution method; conditions: 10-1, 18 h
Summary of the method: (§1)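 Agar two-fold serial dilution in melted Mueller-Hinton agar, final concentrations 128 down to 0.008 μg/mL. Plates inoculated with 10⁴ cfu and incubated at 35 °C for 18 h. MIC taken as the lowest concentration giving no visible growth on the plate.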

[2] = system: Escherichia coli; assay: Antibacterial activity against Escherichia coli 10-2 after 18 hrs by two fold serial dilution method; conditions: 10-2, 18 h; summary of the method: as §1
[3] = system: Escherichia coli; assay: Antibacterial activity against Escherichia coli 10-3 after 18 hrs by two fold serial dilution method; conditions: 10-3, 18 h; summary of the method: as §1
[4] = system: Klebsiella pneumoniae; assay: Antibacterial activity against Klebsiella pneumoniae 09-2 after 18 hrs by two fold serial dilution method; conditions: 09-2, 18 h; summary of the method: as §1
[5] = system: Klebsiella pneumoniae; assay: Antibacterial activity against Klebsiella pneumoniae 10-1 after 18 hrs by two fold serial dilution method; conditions: 10-1, 18 h; summary of the method: as §1
[6] = system: Klebsiella pneumoniae; assay: Antibacterial activity against Klebsiella pneumoniae 10-3 after 18 hrs by two fold serial dilution method; conditions: 10-3, 18 h; summary of the method: as §1
[7] = system: Pseudomonas aeruginosa; assay: Antibacterial activity against Pseudomonas aeruginosa ATCC 27853 after 18 hrs by two fold serial dilution method; conditions: ATCC 27853, 18 h; summary of the method: as §1
[8] = system: Pseudomonas aeruginosa; assay: Antibacterial activity against Pseudomonas aeruginosa 10-1 after 18 hrs by two fold serial dilution method; conditions: 10-1, 18 h; summary of the method: as §1
[9] = system: Pseudomonas aeruginosa; assay: Antibacterial activity against Pseudomonas aeruginosa 10-2 after 18 hrs by two fold serial dilution method; conditions: 10-2, 18 h; summary of the method: as §1
[10] = system: Pseudomonas aeruginosa; assay: Antibacterial activity against Pseudomonas aeruginosa 10-3 after 18 hrs by two fold serial dilution method; conditions: 10-3, 18 h; summary of the method: as §1
[11] = system: Pseudomonas aeruginosa; assay: Ratio of ciprofloxacin ED50 to compound ED50 for Pseudomonas aeruginosa 10-1 infected KM mouse systemic infection model
[12] = system: Pseudomonas aeruginosa; assay: Ratio of gemifloxacin ED50 to compound ED50 for Pseudomonas aeruginosa 10-1 infected KM mouse systemic infection model
[13] = system: Staphylococcus epidermidis; assay: Antibacterial activity against methicillin-resistant Staphylococcus epidermidis 10-4 after 18 hrs by two fold serial dilution method; conditions: 10-4, 18 h
Summary of the method: (§2)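 Agar two-fold serial dilution in melted Mueller-Hinton agar, 128 to 0.008 μg/mL. Plates inoculated with 10⁴ cfu, incubated 35 °C for 18 h. MIC taken as lowest concentration giving no visible growth on the plate.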

[14] = system: Staphylococcus aureus; assay: Antibacterial activity against methicillin-resistant Staphylococcus aureus 10-2 infected KM mouse systemic infection model assessed as decrease in mouse mortality administered orally twice after 1 and 4 hrs post infection measured up to 7 days; conditions: 10-2, po
Summary of the method: (§3)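 Strains grown on MH agar at 35 °C for 18 h, suspended in gastric mucin. Male KM mice (19–21 g), groups of 10, infected intraperitoneally with 0.5 mL at 5–10× MLD. Four oral dose levels per drug at 1 and 4 h post infection. Mortality followed 7 days; ED50 with 95% confidence limits by Bliss method.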

[15] = system: Staphylococcus epidermidis; assay: Antibacterial activity against methicillin-resistant Staphylococcus epidermidis 10-4 infected KM mouse systemic infection model assessed as decrease in mouse mortality administered orally twice after 1 and 4 hrs post infection measured up to 7 days; conditions: 10-4, po; summary of the method: as §3
[16] = system: Escherichia coli; assay: Antibacterial activity against Escherichia coli 10-2 infected KM mouse systemic infection model assessed as decrease in mouse mortality administered orally twice after 1 and 4 hrs post infection measured up to 7 days; conditions: 10-2, po; summary of the method: as §3
[17] = system: Klebsiella pneumoniae; assay: Antibacterial activity against Klebsiella pneumoniae 10-3 infected KM mouse systemic infection model assessed as decrease in mouse mortality administered orally twice after 1 and 4 hrs post infection measured up to 7 days; conditions: 10-3, po; summary of the method: as §3
[18] = system: Pseudomonas aeruginosa; assay: Antibacterial activity against Pseudomonas aeruginosa 10-1 infected KM mouse systemic infection model assessed as decrease in mouse mortality administered orally twice after 1 and 4 hrs post infection measured up to 7 days; conditions: 10-1, po; summary of the method: as §3
[19] = system: Staphylococcus epidermidis; assay: Ratio of ciprofloxacin ED50 to compound ED50 for methicillin-resistant Staphylococcus epidermidis 10-4 infected KM mouse systemic infection model
[20] = system: Staphylococcus epidermidis; assay: Ratio of gemifloxacin ED50 to compound ED50 for methicillin-resistant Staphylococcus epidermidis 10-4 infected KM mouse systemic infection model
[21] = system: Enterococcus faecium; assay: Antibacterial activity against Enterococcus faecium 09-1 after 18 hrs by two fold serial dilution method; conditions: 09-1, 18 h; summary of the method: as §1
[22] = system: Staphylococcus aureus; assay: Antibacterial activity against Staphylococcus aureus ATCC 25923 after 18 hrs by two fold serial dilution method; conditions: ATCC 25923, 18 h; summary of the method: as §1
[23] = system: Staphylococcus aureus; assay: Antibacterial activity against methicillin-resistant Staphylococcus aureus 10-1 after 18 hrs by two fold serial dilution method; conditions: 10-1, 18 h; summary of the method: as §2
[24] = system: Staphylococcus aureus; assay: Antibacterial activity against methicillin-resistant Staphylococcus aureus 10-2 after 18 hrs by two fold serial dilution method; conditions: 10-2, 18 h; summary of the method: as §2
[25] = system: Staphylococcus aureus; assay: Antibacterial activity against methicillin-resistant Staphylococcus aureus 10-3 after 18 hrs by two fold serial dilution method; conditions: 10-3, 18 h; summary of the method: as §2
[26] = system: Staphylococcus aureus; assay: Antibacterial activity against methicillin-resistant Staphylococcus aureus 10-4 after 18 hrs by two fold serial dilution method; conditions: 10-4, 18 h; summary of the method: as §2
[27] = system: Staphylococcus aureus; assay: Antibacterial activity against methicillin-sensitive Staphylococcus aureus 10-1 after 18 hrs by two fold serial dilution method; conditions: 10-1, 18 h; summary of the method: as §1
[28] = system: Staphylococcus aureus; assay: Antibacterial activity against methicillin-sensitive Staphylococcus aureus 10-2 after 18 hrs by two fold serial dilution method; conditions: 10-2, 18 h; summary of the method: as §1
[29] = system: Staphylococcus aureus; assay: Antibacterial activity against methicillin-sensitive Staphylococcus aureus 10-3 after 18 hrs by two fold serial dilution method; conditions: 10-3, 18 h; summary of the method: as §1
[30] = system: Staphylococcus aureus; assay: Antibacterial activity against methicillin-sensitive Staphylococcus aureus 10-4 after 18 hrs by two fold serial dilution method; conditions: 10-4, 18 h; summary of the method: as §1
[31] = system: Staphylococcus aureus; assay: Antibacterial activity against methicillin-sensitive Staphylococcus aureus 10-5 after 18 hrs by two fold serial dilution method; conditions: 10-5, 18 h; summary of the method: as §1
[32] = system: Staphylococcus aureus; assay: Antibacterial activity against methicillin-sensitive Staphylococcus aureus 10-6 after 18 hrs by two fold serial dilution method; conditions: 10-6, 18 h; summary of the method: as §1
[33] = system: Staphylococcus epidermidis; assay: Antibacterial activity against methicillin-resistant Staphylococcus epidermidis 10-1 after 18 hrs by two fold serial dilution method; conditions: 10-1, 18 h; summary of the method: as §2
[34] = system: Staphylococcus epidermidis; assay: Antibacterial activity against methicillin-resistant Staphylococcus epidermidis 10-2 after 18 hrs by two fold serial dilution method; conditions: 10-2, 18 h; summary of the method: as §2
[35] = system: Staphylococcus epidermidis; assay: Antibacterial activity against methicillin-sensitive Staphylococcus epidermidis 10-1 after 18 hrs by two fold serial dilution method; conditions: 10-1, 18 h; summary of the method: as §1
[36] = system: Staphylococcus epidermidis; assay: Antibacterial activity against methicillin-sensitive Staphylococcus epidermidis 10-2 after 18 hrs by two fold serial dilution method; conditions: 10-2, 18 h; summary of the method: as §1
[37] = system: Streptococcus pneumoniae; assay: Antibacterial activity against Streptococcus pneumoniae 10-1 after 18 hrs by two fold serial dilution method; conditions: 10-1, 18 h; summary of the method: as §1
[38] = system: Enterococcus faecium; assay: Antibacterial activity against Enterococcus faecium 09-2 after 18 hrs by two fold serial dilution method; conditions: 09-2, 18 h; summary of the method: as §1
[39] = system: Enterococcus faecium; assay: Antibacterial activity against Enterococcus faecium 09-3 after 18 hrs by two fold serial dilution method; conditions: 09-3, 18 h; summary of the method: as §1
[40] = system: Enterococcus faecium; assay: Antibacterial activity against Enterococcus faecium 09-4 after 18 hrs by two fold serial dilution method; conditions: 09-4, 18 h; summary of the method: as §1
[41] = system: Enterococcus faecium; assay: Antibacterial activity against Enterococcus faecium 09-5 after 18 hrs by two fold serial dilution method; conditions: 09-5, 18 h; summary of the method: as §1
[42] = system: Enterococcus faecium; assay: Antibacterial activity against Enterococcus faecium 09-6 after 18 hrs by two fold serial dilution method; conditions: 09-6, 18 h; summary of the method: as §1
[43] = system: Enterococcus faecalis; assay: Antibacterial activity against Enterococcus faecalis 09-1 after 18 hrs by two fold serial dilution method; conditions: 09-1, 18 h; summary of the method: as §1
[44] = system: Enterococcus faecalis; assay: Antibacterial activity against Enterococcus faecalis 09-2 after 18 hrs by two fold serial dilution method; conditions: 09-2, 18 h; summary of the method: as §1
[45] = system: Escherichia coli; assay: Antibacterial activity against Escherichia coli ATCC 25922 after 18 hrs by two fold serial dilution method; conditions: ATCC 25922, 18 h; summary of the method: as §1
[46] = system: Escherichia coli; assay: Antibacterial activity against Escherichia coli 09-1 after 18 hrs by two fold serial dilution method; conditions: 09-1, 18 h; summary of the method: as §1
[47] = system: Escherichia coli; assay: Antibacterial activity against Escherichia coli 09-2 after 18 hrs by two fold serial dilution method; conditions: 09-2, 18 h; summary of the method: as §1
[48] = system: Escherichia coli; assay: Antibacterial activity against Escherichia coli 09-3 after 18 hrs by two fold serial dilution method; conditions: 09-3, 18 h; summary of the method: as §1

In the case of `NCC1CN(c2nc3c(cc2F)c(=O)c(C(=O)O)cn3C2CC2)C/C1=N\OC(F)F` (racemic), the MIC [1] is reported as 16 µg/mL (≈ 37.6 µM), the MIC [2] is reported as 0.5 µg/mL (≈ 1.18 µM) and the MIC [3] is reported as 8 µg/mL (≈ 18.8 µM). It also gave an MIC [4] of 32 µg/mL (≈ 75.2 µM), an MIC [5] of 0.015 µg/mL (≈ 0.0353 µM) and an MIC [6] of 0.5 µg/mL (≈ 1.18 µM). The MIC [7] was 0.5 µg/mL (≈ 1.18 µM), the MIC [8] was 0.5 µg/mL (≈ 1.18 µM) and the MIC [9] was 32 µg/mL (≈ 75.2 µM). For the same compound, the MIC [10] was 4 µg/mL (≈ 9.4 µM), the “Ratio ED50” value [11] was 5.2 and the Ratio ED50 [12] was 6.1. The MIC [13] was 2 µg/mL (≈ 4.7 µM), the ED50 [14] was 14.3 mg/kg and the ED50 [15] was 16.9 mg/kg. For the same compound, the ED50 [16] was 5.83 mg/kg, the ED50 [17] was 100 mg/kg and the ED50 [18] was 21.3 mg/kg. The “Ratio ED50” value [19] was 1.4, the “Ratio ED50” value [20] was 1.4 and the MIC [21] was 32 µg/mL (≈ 75.2 µM). The MIC [22] was 0.015 µg/mL (≈ 0.0353 µM), the MIC [23] was 16 µg/mL (≈ 37.6 µM) and the MIC [24] was 1 µg/mL (≈ 2.35 µM). It also gave an MIC [25] of 16 µg/mL (≈ 37.6 µM), an MIC [26] of 32 µg/mL (≈ 75.2 µM) and an MIC [27] of 0.015 µg/mL (≈ 0.0353 µM). It also gave an MIC [28] of 4 µg/mL (≈ 9.4 µM), an MIC [29] of 0.06 µg/mL (≈ 0.141 µM) and an MIC [30] of 0.5 µg/mL (≈ 1.18 µM). For the same compound, the MIC [31] was 0.008 µg/mL (≈ 0.0188 µM), the MIC [32] was 0.06 µg/mL (≈ 0.141 µM) and the MIC [33] was 4 µg/mL (≈ 9.4 µM). It also gave an MIC [34] of 0.25 µg/mL (≈ 0.588 µM), an MIC [35] of 64 µg/mL (≈ 150 µM) and an MIC [36] of 32 µg/mL (≈ 75.2 µM). The MIC [37] was 0.03 µg/mL (≈ 0.0705 µM), the MIC [38] was 32 µg/mL (≈ 75.2 µM) and the MIC [39] was 16 µg/mL (≈ 37.6 µM). The MIC [40] was 0.125 µg/mL (≈ 0.294 µM), the MIC [41] was 16 µg/mL (≈ 37.6 µM) and the MIC [42] was 0.06 µg/mL (≈ 0.141 µM). For the same compound, the MIC [43] was 4 µg/mL (≈ 9.4 µM), the MIC [44] was 8 µg/mL (≈ 18.8 µM) and the MIC [45] was 0.008 µg/mL (≈ 0.0188 µM). The MIC [46] was 16 µg/mL (≈ 37.6 µM), the MIC [47] was 32 µg/mL (≈ 75.2 µM) and the MIC [48] was 16 µg/mL (≈ 37.6 µM).
